The target in test [1] is T1, Polyunsaturated fatty acid 5-lipoxygenase (Homo sapiens, UniProt P09917).
T1 sequence (P09917 whole entry): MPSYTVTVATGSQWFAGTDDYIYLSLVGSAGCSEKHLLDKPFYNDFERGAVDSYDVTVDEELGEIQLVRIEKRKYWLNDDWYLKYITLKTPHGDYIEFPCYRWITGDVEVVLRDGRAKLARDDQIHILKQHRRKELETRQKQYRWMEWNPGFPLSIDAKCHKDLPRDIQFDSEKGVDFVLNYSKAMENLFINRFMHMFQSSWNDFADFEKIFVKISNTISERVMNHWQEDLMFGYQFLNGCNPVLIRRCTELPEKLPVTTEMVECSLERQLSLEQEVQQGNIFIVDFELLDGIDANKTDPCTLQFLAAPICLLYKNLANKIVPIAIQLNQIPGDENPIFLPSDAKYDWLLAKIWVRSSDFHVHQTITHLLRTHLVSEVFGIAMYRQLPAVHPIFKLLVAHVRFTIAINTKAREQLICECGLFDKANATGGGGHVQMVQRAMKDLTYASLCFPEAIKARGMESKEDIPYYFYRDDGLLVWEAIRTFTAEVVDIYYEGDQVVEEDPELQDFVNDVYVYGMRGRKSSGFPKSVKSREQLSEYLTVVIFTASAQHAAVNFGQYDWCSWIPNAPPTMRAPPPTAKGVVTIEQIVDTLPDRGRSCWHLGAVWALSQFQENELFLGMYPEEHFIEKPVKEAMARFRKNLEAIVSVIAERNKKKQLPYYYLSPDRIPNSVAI
The test is described as follows: Inhibition of 5-lipoxygenase in human whole blood. The format is tissue-based. Summed up:
(§1)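 Eicosanoid (LTB4, PGE2, TXB2) generation measured in vitro in heparinised rat or human whole blood; IC50s given ± SE with the number of determinations.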

The species entered for test [2] is Homo sapiens. The test is described as follows: In vitro inhibition of LTB4 synthesis in human whole blood. The format is functional. Summed up: as §1
Test [3] is filed under the species Homo sapiens. As to the kind of experiment: In vitro inhibition of TXB2 synthesis in human whole blood. The format is functional. Summed up:
as §1

The species named for test [4] is Mus musculus. As to the kind of experiment: In vitro inhibition of LTC4 synthesis in plasma free mouse macrophages. The format is functional. Summed up: (§2)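 LTC4 and PGE2 synthesis measured in plasma-free cultures of murine peritoneal macrophages.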
For test [5], the species on record is Mus musculus. The test is described as follows: In vitro inhibition of PGE-2 synthesis in plasma free mouse macrophages. The format is functional. Summed up:
as §2

The species named for test [6] is Rattus norvegicus. As to the kind of experiment: In vitro inhibition of LTB4 synthesis in rat whole blood. The format is functional. Summed up:
as §1

The subject of test [7] is Rattus norvegicus. The test is described as follows: Compound was evaluated ex vivo for inhibition of LTB4 synthesis in rat on oral administration. The test is classed as functional. Summed up: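 Rats dosed orally at 1 mL/kg with a suspension made by mixing 300 µL of compound in DMSO into 15 mL of 0.5% hydroxypropyl methyl cellulose with 0.1% polysorbate 80. Controls got the same volume of vehicle. After 1 h the animals were killed and bled, and LTB4 and TXB2 synthesis was measured in the blood ex vivo, n = 5 per point.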

For test [8], the species on record is Rattus norvegicus. The test is described as follows: In vitro inhibition of TXB2 synthesis against rat whole blood.
In test [9] the target is T2, Polyunsaturated fatty acid 5-lipoxygenase (Mus musculus, UniProt P48999).
T2 sequence (P48999 whole entry): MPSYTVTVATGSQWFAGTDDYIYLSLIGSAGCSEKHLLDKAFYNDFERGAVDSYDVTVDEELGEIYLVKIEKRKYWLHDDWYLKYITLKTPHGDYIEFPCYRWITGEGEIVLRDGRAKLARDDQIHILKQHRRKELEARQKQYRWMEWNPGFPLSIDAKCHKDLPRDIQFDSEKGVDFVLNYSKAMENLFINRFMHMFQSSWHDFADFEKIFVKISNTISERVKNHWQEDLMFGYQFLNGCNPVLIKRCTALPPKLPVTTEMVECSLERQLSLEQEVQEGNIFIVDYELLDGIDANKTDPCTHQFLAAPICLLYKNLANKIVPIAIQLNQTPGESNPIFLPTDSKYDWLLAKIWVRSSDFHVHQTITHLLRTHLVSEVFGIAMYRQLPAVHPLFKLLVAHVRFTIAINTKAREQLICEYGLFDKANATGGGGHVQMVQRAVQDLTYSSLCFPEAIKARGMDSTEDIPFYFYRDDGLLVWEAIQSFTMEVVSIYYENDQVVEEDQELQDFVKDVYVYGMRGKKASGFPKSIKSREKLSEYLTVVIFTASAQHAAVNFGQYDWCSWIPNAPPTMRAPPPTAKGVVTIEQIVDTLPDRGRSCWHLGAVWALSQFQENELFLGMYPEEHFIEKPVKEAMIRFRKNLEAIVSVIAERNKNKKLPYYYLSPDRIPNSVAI
The test is described as follows: Inhibition of 5-lipoxygenase in mouse macrophages. Summed up: as §2

Test [10] addresses T3, Polyunsaturated fatty acid 5-lipoxygenase (Rattus norvegicus, UniProt P12527).
T3 sequence (P12527 whole entry): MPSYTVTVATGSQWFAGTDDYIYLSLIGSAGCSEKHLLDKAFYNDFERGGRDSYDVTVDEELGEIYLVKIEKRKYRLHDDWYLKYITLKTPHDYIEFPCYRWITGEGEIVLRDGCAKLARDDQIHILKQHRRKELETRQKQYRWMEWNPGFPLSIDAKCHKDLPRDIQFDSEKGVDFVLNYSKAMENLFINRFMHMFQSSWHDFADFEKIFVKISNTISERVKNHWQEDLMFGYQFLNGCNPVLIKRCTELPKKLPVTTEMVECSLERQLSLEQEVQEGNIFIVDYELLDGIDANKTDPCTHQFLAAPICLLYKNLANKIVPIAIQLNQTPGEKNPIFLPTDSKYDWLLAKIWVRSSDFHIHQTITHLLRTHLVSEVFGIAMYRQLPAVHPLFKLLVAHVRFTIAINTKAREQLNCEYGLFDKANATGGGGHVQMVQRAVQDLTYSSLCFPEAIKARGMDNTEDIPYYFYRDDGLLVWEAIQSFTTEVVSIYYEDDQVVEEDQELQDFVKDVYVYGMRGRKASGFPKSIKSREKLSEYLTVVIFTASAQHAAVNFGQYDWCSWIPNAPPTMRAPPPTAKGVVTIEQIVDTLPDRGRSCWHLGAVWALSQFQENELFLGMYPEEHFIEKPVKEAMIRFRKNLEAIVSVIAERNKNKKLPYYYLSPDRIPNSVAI
The test is described as follows: Compound was tested for the inhibition of 5-lipoxygenase (5-LPO) in rat basophilic leukemia (RBL) cells. The test is classed as cell-based, RBL-1. Summed up: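 Cell-free 5-LPO activity was measured spectrophotometrically. The enzyme source was the high-speed supernatant of rat basophilic leukemia (RBL) cells.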

Test [11] addresses T3, Polyunsaturated fatty acid 5-lipoxygenase. The test is described as follows: Compound was tested for the inhibition of 5-lipoxygenase (5-Lpo) in rat whole blood. The test is classed as tissue-based. Summed up:
as §1

Test [12] is filed under the species Rattus norvegicus. The test is described as follows: In vitro inhibition of PGE-2 synthesis against rat whole blood. The format is functional. The note with it: in the assay text read “TXB2” for “PGE-2”. Summed up:
as §1

On to `COC1CCc2ccc(OCc3ccc4ccccc4c3)cc21` (configuration not stated), for which, in test [1], the IC50 is greater than 40000 nM.

Take `CC(c1cc2ccccc2s1)N(O)C(N)=O` (configuration not stated) [ZILEUTON]: the IC50 in the test filed under Homo sapiens [2] was 2000 nM; in the test listed under Homo sapiens [3] it was 25000 nM; in the test filed under Mus musculus [4] it was 1200 nM; in the test listed under Mus musculus [5] it was 27000 nM; in the test filed under Rattus norvegicus [6] it was 2000 nM; in the test filed under Rattus norvegicus [8], 25000 nM. For the same molecule, the ED50 with Rattus norvegicus [7] is 5 mg/kg.

Consider `COC1(c2nccs2)CCc2ccc(OCc3ccc4ccccc4c3)cc21` (racemic), for which the figures for the IC50 in [9], in test [1] and in test [10] were 14 nM, 700 nM and 800 nM, respectively.

Take `COC1(c2nccs2)CCc2c(OCc3ccc4ccccc4c3)cccc21` (configuration not stated): the IC50 in test [1] is greater than 40000 nM.

On to `CCC(OC)(c1cccc(OCc2ccc3ccccc3c2)c1)c1nccs1` (configuration not stated) [ZM-211965], for which the IC50 in [9] was 8 nM; in test [11] it was 500 nM; in the test listed under Homo sapiens [2] it was 400 nM; in the test listed under Homo sapiens [3], greater than 100000 nM; in the test filed under Mus musculus [4] it was 8 nM; in the test filed under Mus musculus [5], greater than 50000 nM. The IC50 in the test listed under Rattus norvegicus [6] is 500 nM; in the test filed under Rattus norvegicus [12] it was greater than 100000 nM. Moreover, the ED50 in the test on Rattus norvegicus [7] came out at 10 mg/kg.

Turning to `COC1(c2nccs2)CCc2ccc(OCc3ccc4ccccc4c3)cc21` (single isomer, unassigned; (-)), the values for the IC50 in [9], in test [1] and in test [10] were 1500 nM, greater than 40000 nM and greater than 20000 nM, respectively.

For the molecule `COC(C)(c1cccc(OCc2ccc3ccccc3c2)c1)c1nccs1` (stereo in doubt; 2o), the IC50 in test [9] is 2000 nM; in [1], roughly 40000 nM.

On to `COC(C)(c1cccc(OCc2ccc3ccccc3c2)c1)c1nccs1` (configuration not stated), for which the IC50 worked out at 5 nM in [9], 500 nM in test [1] and 800 nM in [11].

With `CC(C)C(O)(c1cccc(OCc2ccc3ccccc3c2)c1)c1nccs1` (configuration not stated), the IC50 in [9] came to 1000 nM; in test [1], 40000 nM.

For the molecule `CCC(O)(c1cccc(OCc2ccc(Cl)c(Cl)c2)c1)c1nccs1` (configuration not stated), in [1], the IC50 amounted to 1100 nM.

In turn, `CCC(OC)(c1cccc(OCc2cccc3ccccc23)c1)c1nccs1` (configuration not stated) had a half-maximal inhibitory concentration (IC50) in test [1] of 4800 nM.

With `CCC(O)(c1cccc(OCC#Cc2cccc(C)c2)c1)c1nccs1` (configuration not stated), it took 2500 nM to reach half-maximal inhibition in [1] (IC50).

In the case of `CCCC(O)(c1cccc(OCc2ccc3ccccc3c2)c1)c1nccs1` (configuration not stated), the IC50 came out at 80 nM in test [9] and 8800 nM in [1].

`CCC(O)(c1cccc(OCC#Cc2ccccc2)c1)c1nccs1` (configuration not stated): the IC50 in [9] amounted to 30 nM; in test [1], 1000 nM.

For the molecule `CCC(OC)(c1cccc(OCc2ccc3ccccc3c2)c1)c1cncs1` (configuration not stated), the IC50 in test [1] amounted to 6300 nM. In other words, the single-digit micromolar range.

In turn, `CCC(OC)(c1ccc(OCc2ccc3ccccc3c2)cc1)c1nccs1` (configuration not stated) gave an IC50 in test [1] of roughly 40000 nM.

For `COC(C)(c1cccc(OCc2ccc3ccccc3c2)c1)c1nccs1` (stereo in doubt; 2p), the IC50 in test [9] stood at 30 nM; in test [1], 700 nM.

As for `CCC(OC)(c1cccc(OCc2ccc3ccccc3c2)c1)c1nc(C)cs1` (configuration not stated), the IC50 in test [9] was 820 nM; in [1], roughly 40000 nM.

As to `COC(c1cccc(OCc2ccc3ccccc3c2)c1)c1nccs1` (configuration not stated), the figures for the IC50 in test [9], in test [1] and in test [11] were 300 nM, 7000 nM and 6000 nM, respectively.

Consider `CCC(O)(c1cccc(OC/C=C/c2ccccc2)c1)c1nccs1` (configuration not stated), for which the half-maximal inhibitory concentration (IC50) is 6 nM in test [9] and 800 nM in test [1].

For the molecule `COC1(c2nccs2)CCc2ccc(OCc3ccc4ccccc4c3)cc21` (single isomer, unassigned; (+)), the IC50 in test [9] was less than 30 nM; in [1], 500 nM; in test [10], 130 nM.

As to `CCCCCCCCCCOc1cccc(C(O)c2nc(C)c[nH]2)c1` (configuration not stated), the IC50 in test [11] is greater than 30000 nM.

On to `CCC(OC)(c1nccs1)c1ccccc1OCc1ccc2ccccc2c1` (configuration not stated), for which the IC50 in [1] was greater than 40000 nM.

In the case of `CCC(OC)(c1cccc(OCc2ccc(F)c(F)c2)c1)c1nccs1` (configuration not stated), the IC50 in test [9] came out at 800 nM; in [1], 40000 nM.

As for `CCC(O)(c1cccc(OCCCc2ccccc2)c1)c1nccs1` (configuration not stated), in [1], 11000 nM corresponded to half-maximal inhibition (IC50).

With `Cc1cnc(C(C)(O)c2cccc(OCc3ccc4ccccc4c3)c2)s1` (configuration not stated), in test [1], the IC50 is roughly 40000 nM.

As to `c1ccc2cc(COc3ccc4c(c3)C(c3nccs3)CC4)ccc2c1` (configuration not stated), the IC50 in test [1] was greater than 40000 nM.

`CCC(OC)(c1cccc(OCc2ccc3ccccc3c2)c1)c1cscn1` (configuration not stated) yielded an IC50 in test [1] of 600 nM.

As for `OC(c1cccc(OCc2ccc3ccccc3c2)c1)c1nccs1` (configuration not stated), the IC50 in [11] is 30000 nM.

Molecule `Cc1cnc(C(O)c2cccc(OCc3ccc4ccccc4c3)c2)[nH]1` (configuration not stated) came in with an IC50 in test [11] greater than 30000 nM.

(Values after ChEMBL document CHEMBL1125585, “(Methoxyalkyl)thiazoles: a new series of potent, selective, and orally active 5-lipoxygenase inhibitors displaying high enantioselectivity” (J Med Chem, 1991).)
